Experimental data taken from BindingDB's records for doi:10.1021/jm0100741 (Tohoku University, 2001).

Tests used:
[1] = target: T1, M-phase inducer phosphatase 2 (Mus musculus, UniProt P30306); experiment: Inhibitory activity against cell division cycle 25B
T1 sequence (P30306 whole entry): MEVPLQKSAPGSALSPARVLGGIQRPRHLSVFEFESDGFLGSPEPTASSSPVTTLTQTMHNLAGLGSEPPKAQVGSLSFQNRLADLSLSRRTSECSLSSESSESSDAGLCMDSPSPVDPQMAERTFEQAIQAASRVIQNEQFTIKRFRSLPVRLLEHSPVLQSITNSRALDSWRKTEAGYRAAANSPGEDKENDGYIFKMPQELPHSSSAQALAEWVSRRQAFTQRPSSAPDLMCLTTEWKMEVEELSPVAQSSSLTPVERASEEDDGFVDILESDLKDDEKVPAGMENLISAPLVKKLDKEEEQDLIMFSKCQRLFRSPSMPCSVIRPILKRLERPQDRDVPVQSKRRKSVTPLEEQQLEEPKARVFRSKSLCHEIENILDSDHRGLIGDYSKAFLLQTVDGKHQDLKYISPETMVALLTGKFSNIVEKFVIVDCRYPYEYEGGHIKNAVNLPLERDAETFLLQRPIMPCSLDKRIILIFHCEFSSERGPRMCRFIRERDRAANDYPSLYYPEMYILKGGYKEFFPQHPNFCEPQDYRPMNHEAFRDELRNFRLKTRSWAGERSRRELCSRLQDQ

[2] = target: Dual specificity protein phosphatase 3 (Homo sapiens, UniProt P51452); experiment: Inhibitory activity against vaccinia VH1-related phosphatase (VHR)
Sequence of Dual specificity protein phosphatase 3 (P51452 whole entry): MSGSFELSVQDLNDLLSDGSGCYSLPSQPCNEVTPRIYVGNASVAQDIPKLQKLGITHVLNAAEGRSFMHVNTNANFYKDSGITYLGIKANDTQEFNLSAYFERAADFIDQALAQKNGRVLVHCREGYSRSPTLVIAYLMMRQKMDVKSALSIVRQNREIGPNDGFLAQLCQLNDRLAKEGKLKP
In short: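 Recombinant VHR expressed in E. coli and purified, used at 0.6 μM with 10 mM pNPP substrate in 50 mM succinate, 1 mM EDTA, 150 mM NaCl, pH 6.0, ± compound. Incubated 3 min at 37 °C, stopped with 1 N NaOH, and activity read as absorbance change at 405 nm.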

Compound | IC50 [1] | IC50 [2]
O=C(OCc1ccccc1)c1c(O)oc(CO)c1O [4-Hydroxy-5-hydroxymethyl-2-oxo-2,5-dihydro-furan-3-carboxylic acid benzyl ester] | > 125 µM | > 250 µM
O=C(OC1CCCCC1)c1c(O)oc(CO)c1O [4-Hydroxy-5-hydroxymethyl-2-oxo-2,5-dihydro-furan-3-carboxylic acid cyclohexyl ester] | > 125 µM | > 250 µM
CC(C)=CCCC(C)CCOC(=O)c1c(O)oc(CO)c1O (stereo unspecified) [4-Hydroxy-5-hydroxymethyl-2-oxo-2,5-dihydro-furan-3-carboxylic acid 3,7-dimethyl-oct-6-enyl ester] | > 125 µM | > 250 µM
